Experimental findings from ChEMBL document CHEMBL1275292, “Design and synthesis of bioactive adamantanaminoalcohols and adamantanamines” (Eur J Med Chem, 2010) are described below.

The source made the active and inactive calls. No cut-off for these calls is given here.

Data set [1] has as its system H3N2 subtype. Kind of data set: Antiviral activity against Influenza A virus (A/Hong Kong/7/1987(H3N2)) infected in MDCK cells assessed as inhibition of virus-induced cytopathogenicity by MTS assay. In kind it is functional, organism-based. The essentials: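 MDCK cells infected with influenza A/HK/7/87 (H3N2), whose M2 carries serine at position 31. Virus-induced cytopathic effect was read after multiple replication cycles at 72 h post infection by microscopic scoring and by a colorimetric formazan MTS cell-viability assay. EC50 is the concentration giving 50% inhibition of CPE by MTS. Compounds were tested as hydrochlorides, aminoalcohols as free bases. Values are mean ± SD with the number of independent determinations.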
(Damage to the host cells serves as the signal in cytopathic effect assays.)

The test system of data set [2] is Trypanosoma brucei. In words: Antiparasitic activity against Trypanosoma brucei 427 bloodstream forms assessed as inhibition of parasite growth at 5 ug/mL after 48 hrs. The conditions noted are these: Trypanosoma brucei, 427, 48 h; read-out: GI. In kind it is functional.
Data set [3] in a line: Cytotoxicity against MDCK cells by MTS assay. The conditions noted are these: dog. It counts as cell-based, Canis lupus familiaris.
Data set [4] relates to Trypanosoma brucei. In words: Antiparasitic activity against Trypanosoma brucei 427 bloodstream forms assessed as inhibition of parasite growth after 48 hrs. It counts as functional, organism-based. The essentials:
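Bloodstream-form T. brucei strain 427 were grown at 37 °C and pH 7.4 in modified Iscove's medium, in 4 ml cultures for 48 h across a drug range of 0.1 to 25. Cell densities were counted by hemocytometer and growth was expressed as % of untreated controls. IC50 and IC90 were derived from these counts, as mean ± SD of three experiments.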

The nature of data set [5]: Selectivity index, ratio of MCC for MDCK cells to EC50 for Influenza A virus (A/Hong Kong/7/1987(H3N2)). In kind it is toxicity, cell-based. As to conditions: dog, read-out: Selectivity Index.
The subject of data set [6] is H3N2 subtype. Kind of data set: Antiviral activity against Influenza A virus (A/Hong Kong/7/1987(H3N2)) infected in MDCK cells assessed as inhibition of virus-induced cytopathogenicity at 500 uM by MTS assay. It counts as functional, organism-based.
[7] abbreviates: Trypanosoma brucei, 427, 48 h, read-out: IC50.

For `NC1CC2CC3CC(C2)C1C3` (centres undefined), the half-maximal effective concentration (EC50) in the data set on H3N2 subtype [1] came to 1.5 µM. Further, the inhibition of growth at 5 µg/mL with Trypanosoma brucei [2] worked out at 30%. The molecule also had an MCC in data set [3] of 107 µM. For the same molecule, the concentration for half-maximal inhibition (IC50) result in the data set with Trypanosoma brucei [4] is on record as “Not Active”. Moreover, the selectivity ratio in data set [5] was 69.
On to `NC12CC3CC(CC(C3)C1)C2` [AMANTADINE], for which the 50% effective concentration (EC50) in the data set with H3N2 subtype [1] came out at 2 µM. In data set [3], the MCC was over 100 µM. Moreover, the selectivity ratio in data set [5] is over 51.
Regarding `NC1(CO)C2CC3CC(C2)CC1C3` (centres undefined), the EC50 with H3N2 subtype [1] worked out at 1.46 µM. Also, the MCC in data set [3] is over 459 µM. In addition, in the data set with Trypanosoma brucei [4] (Trypanosoma brucei, 427, 48 h), the 90% effect concentration (IC90) amounted to 18.2 µM. The half-inhibitory concentration (IC50) in the data set on Trypanosoma brucei [4] (setting [7]) amounted to 9.4 µM. Also, in data set [5], the selectivity ratio is over 314.
As to `NC(=O)c1ncn([C@@H]2O[C@H](CO)[C@@H](O)[C@H]2O)n1` [RIBAVIRIN], the EC50 with H3N2 subtype [1] was found to be 8.7 µM.
With `NCC1(CO)C2CC3CC(C2)CC1C3` (centres undefined), the 50% effective concentration (EC50) with H3N2 subtype [1] amounted to 0.34 µM. Further, the inhibition of growth at 5 µg/mL in the data set on Trypanosoma brucei [2] is 30%. Further, the MCC in data set [3] turned out to be 87 µM. For the same molecule, the IC50 result in the data set on Trypanosoma brucei [4] is “Not Active”. In data set [5], the selectivity ratio was 256.
In the case of `NCCC1(O)CC2CC3CC(C2)C1C3` (centres undefined), the EC50 in the data set on H3N2 subtype [1] amounted to 7.68 µM. The inhibition of growth at 5 µg/mL with Trypanosoma brucei [2] was found to be 30%. In data set [3], this molecule registered an MCC of 512 µM. In addition, the concentration for half-maximal inhibition (IC50) result in the data set with Trypanosoma brucei [4] is reported as “Not Active”. Also, in data set [5], the selectivity ratio worked out at 67.
In the case of `CN(C)CCCC12CC3CC(CC(C3)C1O)C2` (centres undefined), in the data set with H3N2 subtype [6], the inhibition entry was “inactive”. Moreover, the MCC in data set [3] is over 250 µM. For the same molecule, the IC90 in the data set on Trypanosoma brucei [4] (Trypanosoma brucei, 427, 48 h) worked out at 1.8 µM. In addition, the IC50 in the data set with Trypanosoma brucei [4] (setting [7]) came out at 0.84 µM.
Take `CNC1(c2ccccn2)C2CC3CC(C2)CC1C3` (centres undefined): the inhibition result with H3N2 subtype [6] is “inactive”. Further, in data set [3], the MCC was determined as 264 µM. Besides, in the data set with Trypanosoma brucei [4] (Trypanosoma brucei, 427, 48 h), the IC90 is over 25 µM. For the same molecule, the IC50 in the data set with Trypanosoma brucei [4] (setting [7]) was found to be 24.6 µM.
For `NC1C2CC3CC(C2)CC1(c1ccccc1)C3` (centres undefined), the inhibition result with H3N2 subtype [6] is “inactive”. Further, in data set [3], the MCC was determined as 218 µM. Further, the IC90 with Trypanosoma brucei [4] (Trypanosoma brucei, 427, 48 h) is over 20 µM. The half-inhibitory concentration (IC50) in the data set with Trypanosoma brucei [4] (setting [7]) is 11.1 µM.
As to `CNC(CN)C12CC3CC(CC(C3)C1)C2` (centres undefined), in the data set on H3N2 subtype [6], the inhibition entry was “inactive”. In data set [3], this molecule showed an MCC of 404 µM. In addition, in the data set on Trypanosoma brucei [4] (Trypanosoma brucei, 427, 48 h), the IC90 came to 7.8 µM. Also, the IC50 in the data set on Trypanosoma brucei [4] (setting [7]) was found to be 5.2 µM.
Regarding `NCC1(O)C2CC3CC(C2)CC1C3` (centres undefined), the inhibition result in the data set with H3N2 subtype [6] is “inactive”. Also, the inhibition of growth at 5 µg/mL in the data set with Trypanosoma brucei [2] amounted to 30%. The half-maximal inhibitory concentration (IC50) entry in the data set on Trypanosoma brucei [4] is listed as “Not Active”.
With `CN(C)CCCC12CC3CC(CC(C3)C1N)C2` (centres undefined), the inhibition result with H3N2 subtype [6] is “inactive”. The inhibition of growth at 5 µg/mL in the data set with Trypanosoma brucei [2] is 30%. The molecule further came in with an MCC in data set [3] of over 200 µM. Moreover, the IC50 entry in the data set on Trypanosoma brucei [4] is on record as “Not Active”.
Turning to `CN(C)CCC[C@]1(O)CC2CC3CC(C2)C1C3` (some centres undefined), in the data set with H3N2 subtype [6], the inhibition entry is “inactive”. Moreover, the MCC in data set [3] is over 250 µM. In the data set with Trypanosoma brucei [4] (Trypanosoma brucei, 427, 48 h), the IC90 stood at 1.7 µM. Also, the IC50 in the data set with Trypanosoma brucei [4] (setting [7]) is 0.84 µM.
Consider `NCCC12CC3CC(CC(C3)C1O)C2` (centres undefined), for which the 50% effective concentration (EC50) in the data set with H3N2 subtype [1] is 8.6 µM. Further, the inhibition of growth at 5 µg/mL with Trypanosoma brucei [2] stood at 30%. Moreover, the MCC in data set [3] stood at 512 µM. In addition, the IC50 result with Trypanosoma brucei [4] was “Not Active”. The selectivity ratio in data set [5] was 60.
As for `OC1(C2CCCCN2)C2CC3CC(C2)CC1C3` (centres undefined), the inhibition result in the data set with H3N2 subtype [6] was “inactive”. Further, the inhibition of growth at 5 µg/mL in the data set on Trypanosoma brucei [2] came to 30%. In data set [3], this molecule showed an MCC of 208 µM. Further, in the data set on Trypanosoma brucei [4], the concentration for half-maximal inhibition (IC50) entry was “Not Active”.
As to `CC(N)C12CC3CC(CC(C3)C1)C2` (centres undefined) [RIMANTADINE], the half-maximal effective concentration (EC50) in the data set with H3N2 subtype [1] is at most 0.362 µM. The MCC in data set [3] is over 100 µM. For the same molecule, in the data set on Trypanosoma brucei [4] (Trypanosoma brucei, 427, 48 h), the IC90 is 14 µM. Moreover, in data set [5], the selectivity ratio was over 276.
Regarding `NCCC1(O)C2CC3CC(C2)CC1C3` (centres undefined), in the data set with H3N2 subtype [1], the EC50 is 6.24 µM. The inhibition of growth at 5 µg/mL with Trypanosoma brucei [2] turned out to be 30%. The same molecule came in with an MCC in data set [3] of 17 µM. Further, the IC50 result in the data set on Trypanosoma brucei [4] is reported as “Not Active”. Moreover, the selectivity ratio in data set [5] was 3.

What is called EC50 is the concentration needed to bring the measured effect to its halfway point. For orientation: IC50 means the concentration that inhibits the measured activity by half. One may read the IC90 as the point of the concentration-response curve where the effect stands at 90%.
